The values below come from ChEMBL document CHEMBL1137196, “Non-peptide oxytocin agonists” (Bioorg Med Chem Lett, 2004).

SMILES strings stand for the structures.

In one assay the target is Vasopressin V2 receptor (Homo sapiens, UniProt P30518). The experiment in a line: Effective concentration for human Vasopressin V2 receptor. The essentials:
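293 cells in phenol red-free DMEM with penicillin and 10% foetal calf serum were dual-transfected with V2 receptor and CRE-luciferase constructs, then grown 24 h at 37°C/5% CO2 before and after plating. Compounds came from 10 mM DMSO stocks (0.1% DMSO final). Luciferase was measured after 5 h at 37°C. EC50 from a 4-parameter logistic fit; mean ± SD (n≥3), or mean ± range where n=2.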

In another assay the target is T1, Oxytocin receptor (Homo sapiens, UniProt P30559).
T1 sequence (P30559 whole entry): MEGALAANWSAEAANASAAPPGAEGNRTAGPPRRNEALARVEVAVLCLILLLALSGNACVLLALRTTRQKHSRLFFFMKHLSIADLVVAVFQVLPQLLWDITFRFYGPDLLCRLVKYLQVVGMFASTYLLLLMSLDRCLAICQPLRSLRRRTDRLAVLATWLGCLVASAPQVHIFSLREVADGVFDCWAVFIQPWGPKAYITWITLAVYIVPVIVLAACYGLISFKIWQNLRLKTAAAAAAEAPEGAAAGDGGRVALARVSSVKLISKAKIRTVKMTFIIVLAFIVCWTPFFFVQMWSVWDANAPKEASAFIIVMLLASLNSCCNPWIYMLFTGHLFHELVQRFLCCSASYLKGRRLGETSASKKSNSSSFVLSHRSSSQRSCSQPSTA
Description: Effective concentration for human Oxytocin receptor. The essentials:
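CHO cells kept in phenol red-free DMEM with penicillin and 10% foetal calf serum, dual-transfected with human OT receptor and NFAT-luciferase constructs, then grown 24 h at 37°C/5% CO2 before and after plating. Compounds were diluted from 10 mM DMSO stocks (0.1% DMSO final). Luciferase was read after 5 h at 37°C. EC50 came from a 4-parameter logistic fit; mean ± SD (n≥3), or mean ± range where n=2.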

Assay [1] addresses Oxytocin receptor (Homo sapiens) (UniProt P30559). The experiment in a line: Agonist activity against Oxytocin receptor relative to oxytocin at 3 uM.

As usually defined, the EC50 is the concentration giving half of the maximal effect.

Sequence of Vasopressin V2 receptor (P30518 whole entry): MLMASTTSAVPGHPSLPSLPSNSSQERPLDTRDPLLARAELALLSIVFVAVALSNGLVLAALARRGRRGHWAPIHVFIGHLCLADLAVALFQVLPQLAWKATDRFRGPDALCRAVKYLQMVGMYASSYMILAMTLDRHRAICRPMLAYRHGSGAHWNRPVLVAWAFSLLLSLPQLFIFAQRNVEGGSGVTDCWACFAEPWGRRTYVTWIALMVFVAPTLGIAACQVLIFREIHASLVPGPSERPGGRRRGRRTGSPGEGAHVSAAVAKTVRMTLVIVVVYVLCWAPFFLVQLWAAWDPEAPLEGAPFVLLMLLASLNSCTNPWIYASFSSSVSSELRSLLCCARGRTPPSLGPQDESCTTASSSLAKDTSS

Turning to `CO[C@@H]1C[C@@H](C(=O)NCCN(C)C)N(C(=O)NCc2ccc(C(=O)N3CCCCc4sccc43)cc2Cl)C1`, the results for the EC50 on Vasopressin V2 receptor and on Oxytocin receptor were 1.8 µM and > 10 µM, respectively.

Turning to `CO[C@@H]1C[C@@H](C(=O)N2CCC(N3CCCCC3)CC2)N(C(=O)NCc2ccc(C(=O)N3CCCCc4sccc43)cc2Cl)C1`, the figures for the EC50 on Vasopressin V2 receptor and at Oxytocin receptor were 1.2 µM and 2.2 µM, respectively.

On to `Cc1cc(C(=O)N2CCCCc3sccc32)ccc1CNC(=O)N1CCC[C@H]1C(=S)N1CCCN(C)CC1`, for which the results for the EC50 at Vasopressin V2 receptor and at Oxytocin receptor were 0.89 µM and 0.64 µM, respectively.

Regarding `CC(C)NC(=O)C[C@H]1CCCN(C(=O)c2ccc(N3CCCC3)cc2Cl)c2ccccc21`, in assay [1], the Relativity is < 10%.

`CO[C@@H]1C[C@@H](C(=S)N2CCCN(C)CC2)N(C(=O)NCc2ccc(C(=O)N3CCCCc4sccc43)cc2Cl)C1`: the EC50 is 0.23 µM on Vasopressin V2 receptor and 0.43 µM on Oxytocin receptor.

On to `CO[C@@H]1C[C@@H](C(=O)N2CCCN(C)CC2)N(C(=O)NCc2ccc(C(=O)N3CCCCc4sccc43)cc2Cl)C1`, for which the EC50 on Vasopressin V2 receptor came to 1.3 µM; at Oxytocin receptor it was 2.8 µM.

Consider `CO[C@@H]1C[C@@H](C(=O)NCCc2ccccn2)N(C(=O)NCc2ccc(C(=O)N3CCCCc4sccc43)cc2Cl)C1`, for which the results for the EC50 at Vasopressin V2 receptor and on Oxytocin receptor were 0.57 µM and 1.5 µM, respectively.

With `CN1CCCN(C(=S)[C@@H]2CCCN2C(=O)NCc2ccc(C(=O)N3CCCCc4sccc43)cc2Cl)CC1`, the EC50 on Vasopressin V2 receptor came to 1.8 µM; at Oxytocin receptor, 0.81 µM.

Take `CO[C@@H]1C[C@@H](C(=O)N2CCC(N3CCCC3)CC2)N(C(=O)NCc2ccc(C(=O)N3CCCCc4sccc43)cc2Cl)C1`: the EC50 at Vasopressin V2 receptor was found to be 1.1 µM; at Oxytocin receptor, 2.3 µM.

In turn, `Cc1cc(C(=O)N2CCCCc3ccccc32)ccc1CNC(=O)NCC(=O)N(C)C` gave a Relativity in assay [1] of 33%.

With `CO[C@@H]1C[C@@H](C(=S)N2CCC(N3CCCC3)CC2)N(C(=O)NCc2ccc(C(=O)N3CCCCc4sccc43)cc2Cl)C1`, the EC50 at Vasopressin V2 receptor stood at 0.1 µM; on Oxytocin receptor it was 0.48 µM.

With `CO[C@@H]1C[C@@H](C(=S)NCCc2ccccn2)N(C(=O)NCc2ccc(C(=O)N3CCCCc4sccc43)cc2Cl)C1`, the EC50 at Vasopressin V2 receptor was 0.2 µM; at Oxytocin receptor, 0.47 µM.

Take `Cc1ccn(-c2ccc(C(=O)N3Cc4cccn4Cc4ccccc43)c(Cl)c2)n1`: the Relativity in assay [1] is < 10%.

`Cc1cc(C(=O)N2Cc3cnn(C)c3Nc3ccccc32)ccc1CNC(=O)N1CCC[C@H]1C(=S)N1CCCN(C)CC1`: the EC50 on Vasopressin V2 receptor turned out to be 0.85 µM; at Oxytocin receptor it was 0.033 µM.
